# ChEMBL document CHEMBL5143713, “Multitarget, Selective Compound Design Yields Potent Inhibitors of a Kinetoplastid Pteridine Reductase 1” (J Med Chem, 2022)
# Key:
# [1] = test system: human DHFR versus Leishmania major DHFR; test: Selectivity index, ratio of IC50 for human DHFR to IC50 for Leishmania major DHFR; type: toxicity; settings: read-out: Ratio IC50
# [2] = test system: human DHFR versus Trypanosoma brucei DHFR; test: Selectivity index, ratio of IC50 for human DHFR to IC50 for Trypanosoma brucei DHFR; type: toxicity; settings: read-out: Ratio IC50
# CYP3A4 = CYP3A4 (Homo sapiens, UniProt P08684); test: Inhibition of CYP3A4 (unknown origin) expressed in baculovirus-infected insect cells at 10 uM using CYP/Luciferin as substrate incubated for 30 mins in presence of NADPH by luminescence based analysis relative to control; type: ADME; settings: probe CYP/Luciferin
# Summary of the method: (§1)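 Tested at 10 μM using microsomal preparations of each CYP isoform from baculovirus-infected insect cells on a luminescent P450-Glo platform. The enzyme acts on its substrate to give light, and a fall in luminescence indicates inhibition.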
# [3] = test system: human DHFR versus Trypanosoma brucei PTR1; test: Selectivity index, ratio of IC50 for human DHFR to IC50 for Trypanosoma brucei PTR1; type: toxicity; settings: read-out: Ratio IC50
# [4] = test system: human DHFR versus Leishmania major PTR1; test: Selectivity index, ratio of IC50 for human DHFR to IC50 for Leishmania major PTR1; type: toxicity; settings: read-out: Ratio IC50
# 786-0 = test: Mitochondrial toxicity in human 786-0 cells at 10 uM incubated with compound for 6 hrs followed by incubation with MitoTracker Red chloromethyl-X-rosamine dye for 45 mins by imaging analysis relative to control; type: cell-based; settings: 786-0, 6 h
# Summary of the method: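 Tested at 10 μM. 786-O cells kept in RPMI-1640 with 2 mM glutamine, 10% FCS, streptomycin 100 μg/mL and penicillin G 100 U/mL. Mitochondrial toxicity read as MitoTracker Red (chloromethyl-X-rosamine) uptake by high-content imaging.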
# Pteridine reductase 1 = biological target: T1, Pteridine reductase 1 (Leishmania major, UniProt Q01782); test: Inhibition of recombinant Leishmania major PTR1 expressed in Escherichia coli BL21 (DE3) cells using H2B as substrate in presence of cytochrome c and NADPH by envision multilabel reader
# T1 sequence (Q01782 whole entry): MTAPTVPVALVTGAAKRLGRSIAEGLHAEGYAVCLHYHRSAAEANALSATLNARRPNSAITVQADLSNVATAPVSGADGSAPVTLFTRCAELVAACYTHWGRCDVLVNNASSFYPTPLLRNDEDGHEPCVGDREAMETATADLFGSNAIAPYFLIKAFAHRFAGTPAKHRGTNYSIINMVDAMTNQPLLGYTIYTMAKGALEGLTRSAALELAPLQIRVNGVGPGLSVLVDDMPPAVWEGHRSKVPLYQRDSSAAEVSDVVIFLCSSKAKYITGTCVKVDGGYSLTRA
# [5] = biological target: T2, Pteridine reductase, putative (Trypanosoma brucei, UniProt Q581W1); test: Inhibition of recombinant Trypanosoma brucei PTR1 expressed in Escherichia coli BL21 (DE3) cells using H2B as substrate in presence of cytochrome c and NADPH by envision multilabel reader
# T2 sequence (Q581W1 whole entry): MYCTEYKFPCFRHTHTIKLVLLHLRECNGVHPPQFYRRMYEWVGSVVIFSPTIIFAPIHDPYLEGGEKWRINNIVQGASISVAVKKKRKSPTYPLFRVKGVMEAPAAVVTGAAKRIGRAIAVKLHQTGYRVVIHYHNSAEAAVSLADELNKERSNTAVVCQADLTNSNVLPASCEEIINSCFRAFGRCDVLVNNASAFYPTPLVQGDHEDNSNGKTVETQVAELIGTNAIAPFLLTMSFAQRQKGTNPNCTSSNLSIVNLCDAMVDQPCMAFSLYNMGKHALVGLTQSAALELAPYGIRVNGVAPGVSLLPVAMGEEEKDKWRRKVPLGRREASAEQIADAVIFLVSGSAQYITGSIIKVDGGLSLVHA
# [6] = biological target: Bifunctional dihydrofolate reductase-thymidylate synthase (Leishmania major, UniProt P07382); test: Inhibition of recombinant Leishmania major DHFR-TS expressed in Escherichia coli BL21 (DE3) cells using dihydrofolate as substrate in presence of NADPH by spectrophotometric analysis
# [7] = test system: Trypanosoma brucei brucei; test: Antitrypanosomal activity against bloodstream form of Trypanosoma brucei brucei Lister 427 assessed as parasite growth inhibition at 10 uM incubated for 72 hrs by resazurin dye based analysis relative to control; type: functional
# [8] = biological target: Bifunctional dihydrofolate reductase-thymidylate synthase (Trypanosoma brucei brucei, UniProt Q27783); test: Inhibition of recombinant Trypanosoma brucei DHFR-TS expressed in Escherichia coli BL21 (DE3) cells using dihydrofolate as substrate in presence of NADPH by spectrophotometric analysis
# Dihydrofolate reductase = biological target: T3, Dihydrofolate reductase (Homo sapiens, UniProt P00374); test: Inhibition of recombinant human DHFR expressed in Escherichia coli BL21 (DE3) cells using dihydrofolate as substrate in presence of NADPH by spectrophotometric analysis; type: toxicity
# T3 sequence (P00374 whole entry): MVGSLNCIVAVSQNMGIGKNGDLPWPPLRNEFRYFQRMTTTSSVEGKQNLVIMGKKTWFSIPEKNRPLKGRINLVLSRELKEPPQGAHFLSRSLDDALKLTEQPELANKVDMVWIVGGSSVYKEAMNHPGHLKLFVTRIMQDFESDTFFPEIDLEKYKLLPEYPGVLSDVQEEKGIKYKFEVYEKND
# A549 = test: Cytotoxicity against human A549 cells at 10 uM measured after 48 hrs by Celltiter-Glo assay relative to control; type: toxicity, cell-based; settings: a549, 48 h
# Summary of the method: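 Tested at 10 μM. A549 cells grown in DMEM with 10% FCS, streptomycin 100 μg/mL and penicillin G 100 U/mL. Viability read as cellular ATP by CellTiter-Glo luminescence.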
# [9] = (§2) Cytotoxicity against human THP-1 derived macrophages by colorimetric MTT assay; type: toxicity, cell-based, Macrophage; settings: THP-1 derived macrophages
# Summary of the method: (§3)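 CC50 from at least three independent MTT colorimetric cytotoxicity runs on THP-1-derived macrophages. Selectivity index is CC50 (or lower CC50 interval estimate) divided by antiparasitic EC50.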
# [10] = test system: Trypanosoma brucei brucei; test: Antitrypanosomal activity against bloodstream form of Trypanosoma brucei brucei Lister 427 assessed as parasite growth inhibition incubated for 72 hrs by resazurin dye based analysis; type: functional, organism-based; settings: Lister 427, 72 h
# CYP1A2 = biological target: T4, CYP1A2 (Homo sapiens, UniProt P05177); test: Inhibition of CYP1A2 (unknown origin) expressed in baculovirus-infected insect cells at 10 uM using CYP/Luciferin as substrate incubated for 30 mins in presence of NADPH by luminescence based analysis relative to control; type: ADME; settings: probe CYP/Luciferin; summary of the method: as §1
# T4 sequence (P05177 whole entry): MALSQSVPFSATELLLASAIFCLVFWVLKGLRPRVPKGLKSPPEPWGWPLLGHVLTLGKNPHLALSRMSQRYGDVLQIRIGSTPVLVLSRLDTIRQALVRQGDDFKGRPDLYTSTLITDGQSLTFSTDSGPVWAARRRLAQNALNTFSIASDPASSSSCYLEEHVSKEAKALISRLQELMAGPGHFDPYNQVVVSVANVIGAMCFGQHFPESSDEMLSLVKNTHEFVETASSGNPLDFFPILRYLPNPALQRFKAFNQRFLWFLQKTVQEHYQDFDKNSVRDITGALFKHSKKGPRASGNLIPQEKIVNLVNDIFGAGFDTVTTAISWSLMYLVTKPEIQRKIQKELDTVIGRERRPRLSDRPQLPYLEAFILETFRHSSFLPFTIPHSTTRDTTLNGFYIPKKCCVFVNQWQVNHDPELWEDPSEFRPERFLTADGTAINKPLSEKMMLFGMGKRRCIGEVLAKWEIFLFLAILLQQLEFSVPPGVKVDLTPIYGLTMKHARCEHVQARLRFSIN
# [11] = biological target: Voltage-gated inwardly rectifying potassium channel KCNH2 (Homo sapiens, UniProt Q12809); test: Inhibition of hERG potassium channel at 10 uM by fluorescence polarization assay relative to control; type: toxicity
# Summary of the method: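 Tested at 10 μM. Fluorescence polarization readout using a hERG-containing membrane fraction and a red fluorescent high-affinity hERG tracer. Displacement of the tracer by the compound is measured.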
# Macrophage = test: as §2; type: toxicity, cell-based; settings: macrophage; summary of the method: as §3
# Bifunctional dihydrofolate reductase-thymidylate synthase (Leishmania major, UniProt P07382), sequence (P07382 whole entry): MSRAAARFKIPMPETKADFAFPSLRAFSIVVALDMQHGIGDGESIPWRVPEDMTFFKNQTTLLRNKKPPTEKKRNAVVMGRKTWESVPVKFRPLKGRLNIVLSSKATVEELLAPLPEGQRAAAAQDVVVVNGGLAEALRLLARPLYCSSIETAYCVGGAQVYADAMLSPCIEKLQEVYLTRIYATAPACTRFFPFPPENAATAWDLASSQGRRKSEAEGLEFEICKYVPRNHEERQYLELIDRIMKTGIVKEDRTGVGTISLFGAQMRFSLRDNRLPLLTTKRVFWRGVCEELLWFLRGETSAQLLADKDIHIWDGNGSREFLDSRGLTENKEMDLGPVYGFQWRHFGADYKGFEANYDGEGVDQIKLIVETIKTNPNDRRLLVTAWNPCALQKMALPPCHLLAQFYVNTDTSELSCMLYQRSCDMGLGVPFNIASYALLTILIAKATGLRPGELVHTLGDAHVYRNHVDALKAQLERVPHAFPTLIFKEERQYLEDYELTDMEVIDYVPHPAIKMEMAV
# Bifunctional dihydrofolate reductase-thymidylate synthase (Trypanosoma brucei brucei, UniProt Q27783), sequence (Q27783 whole entry): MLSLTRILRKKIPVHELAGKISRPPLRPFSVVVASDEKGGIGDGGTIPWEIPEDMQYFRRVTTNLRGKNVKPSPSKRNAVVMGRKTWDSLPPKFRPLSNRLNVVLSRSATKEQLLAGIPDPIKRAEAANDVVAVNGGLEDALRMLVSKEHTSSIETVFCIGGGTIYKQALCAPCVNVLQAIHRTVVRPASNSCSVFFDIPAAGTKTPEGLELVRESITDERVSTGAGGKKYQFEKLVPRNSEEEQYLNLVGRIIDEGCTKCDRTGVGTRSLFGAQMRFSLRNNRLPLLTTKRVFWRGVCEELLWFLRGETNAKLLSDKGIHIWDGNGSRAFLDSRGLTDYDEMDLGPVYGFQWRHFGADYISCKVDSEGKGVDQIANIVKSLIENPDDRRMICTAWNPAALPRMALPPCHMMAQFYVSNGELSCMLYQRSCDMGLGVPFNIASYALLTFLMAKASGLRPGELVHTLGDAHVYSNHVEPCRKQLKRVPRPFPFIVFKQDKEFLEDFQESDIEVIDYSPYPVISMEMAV
# CYP3A4, sequence (P08684 whole entry, canonical isoform): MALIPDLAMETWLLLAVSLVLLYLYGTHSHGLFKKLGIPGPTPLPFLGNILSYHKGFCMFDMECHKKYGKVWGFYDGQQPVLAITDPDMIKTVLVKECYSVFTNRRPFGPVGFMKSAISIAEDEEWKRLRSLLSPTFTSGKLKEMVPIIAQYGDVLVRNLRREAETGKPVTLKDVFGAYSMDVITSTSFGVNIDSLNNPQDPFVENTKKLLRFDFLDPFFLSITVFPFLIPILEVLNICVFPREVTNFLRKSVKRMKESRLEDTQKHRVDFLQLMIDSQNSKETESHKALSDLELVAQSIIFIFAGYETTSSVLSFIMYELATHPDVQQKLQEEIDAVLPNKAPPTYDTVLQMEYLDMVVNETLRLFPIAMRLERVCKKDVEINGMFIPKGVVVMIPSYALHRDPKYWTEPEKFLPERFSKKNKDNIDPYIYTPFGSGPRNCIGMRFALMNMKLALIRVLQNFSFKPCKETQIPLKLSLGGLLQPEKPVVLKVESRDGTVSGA
# Voltage-gated inwardly rectifying potassium channel KCNH2, sequence (Q12809 whole entry): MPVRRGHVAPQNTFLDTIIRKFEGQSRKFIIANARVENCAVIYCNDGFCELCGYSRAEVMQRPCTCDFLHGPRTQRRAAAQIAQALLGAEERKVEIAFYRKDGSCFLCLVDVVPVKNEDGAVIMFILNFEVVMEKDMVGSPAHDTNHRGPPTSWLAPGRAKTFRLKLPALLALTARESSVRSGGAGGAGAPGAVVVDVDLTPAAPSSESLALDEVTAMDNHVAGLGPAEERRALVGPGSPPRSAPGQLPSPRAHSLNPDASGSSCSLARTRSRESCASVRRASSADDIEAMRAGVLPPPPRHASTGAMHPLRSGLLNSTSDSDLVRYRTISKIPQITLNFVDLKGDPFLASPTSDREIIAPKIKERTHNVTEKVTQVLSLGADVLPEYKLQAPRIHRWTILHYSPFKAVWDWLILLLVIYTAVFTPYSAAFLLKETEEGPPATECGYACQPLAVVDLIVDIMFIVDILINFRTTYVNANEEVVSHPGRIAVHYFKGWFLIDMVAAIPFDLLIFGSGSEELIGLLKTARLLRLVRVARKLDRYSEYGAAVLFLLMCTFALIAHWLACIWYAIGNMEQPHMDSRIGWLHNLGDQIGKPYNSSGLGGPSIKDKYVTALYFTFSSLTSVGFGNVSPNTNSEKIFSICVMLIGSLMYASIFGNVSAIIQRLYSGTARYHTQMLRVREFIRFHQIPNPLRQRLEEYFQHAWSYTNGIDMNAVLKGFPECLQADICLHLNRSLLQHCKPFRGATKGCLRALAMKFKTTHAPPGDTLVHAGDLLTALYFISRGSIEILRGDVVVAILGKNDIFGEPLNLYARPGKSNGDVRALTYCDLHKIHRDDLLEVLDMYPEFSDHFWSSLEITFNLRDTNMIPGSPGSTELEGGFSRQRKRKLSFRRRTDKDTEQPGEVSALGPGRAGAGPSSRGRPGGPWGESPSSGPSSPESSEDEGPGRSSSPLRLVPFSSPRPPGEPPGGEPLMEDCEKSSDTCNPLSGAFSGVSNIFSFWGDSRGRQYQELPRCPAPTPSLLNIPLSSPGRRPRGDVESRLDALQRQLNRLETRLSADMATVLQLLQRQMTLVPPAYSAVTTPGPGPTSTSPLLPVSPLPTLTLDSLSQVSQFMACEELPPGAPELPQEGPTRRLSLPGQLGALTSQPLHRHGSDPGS
smiles,measurement,setting,value
COc1ccc(Oc2ccc(CNCc3cnc4nc(N)nc(N)c4n3)cc2)cc1,selectivity ratio,[1],1
same,selectivity ratio,[2],1
same,"inhibition at 0.5 h, 10 µM",CYP3A4,33%
same,selectivity ratio,[3],192
same,selectivity ratio,[4],385
same,Activity,786-0,0%
same,IC50,Pteridine reductase 1,260 nM
same,IC50,[5],520 nM
NC(=O)C1CCCN1C(=O)Cc1ccc(N(CCCO)Cc2cnc3nc(N)nc(N)c3n2)cc1 (configuration not stated),IC50,[6],890 nM
same,"inhibition at 0.5 h, 10 µM",CYP3A4,0%
same,inhibition at 10 µM,[7],23%
same,IC50,Pteridine reductase 1,170 nM
same,IC50,[8],590 nM
same,IC50,[5],4 nM
CCCOC(=O)C1CCN(C(=O)c2ccc(N(C)Cc3cnc4nc(N)nc(N)c4n3)cc2)CC1,selectivity ratio,[1],59
same,IC50,[6],150 nM
same,selectivity ratio,[2],3
same,IC50,Dihydrofolate reductase,9000 nM
same,selectivity ratio,[3],300
same,selectivity ratio,[4],22
same,Activity,786-0,0%
same,IC50,Pteridine reductase 1,410 nM
same,IC50,[8],3000 nM
same,Activity,A549,0%
same,IC50,[5],30 nM
Nc1nc(N)c2nc(CNc3ccc(C(=O)c4ccccc4)cc3)cnc2n1,selectivity ratio,[1],2
same,IC50,[6],3260 nM
same,selectivity ratio,[2],6
same,"inhibition at 0.5 h, 10 µM",CYP3A4,17%
same,IC50,Dihydrofolate reductase,6020 nM
same,selectivity ratio,[3],6020
same,selectivity ratio,[4],201
same,Activity,786-0,10%
same,IC50,Pteridine reductase 1,30 nM
same,IC50,[8],990 nM
same,IC50,[5],1 nM
Nc1nc(N)c2nc(CNc3cccc4ccccc34)cnc2n1,selectivity ratio,[1],3
same,IC50,[6],1510 nM
same,selectivity ratio,[2],10
same,IC50,Dihydrofolate reductase,4400 nM
same,selectivity ratio,[3],440
same,selectivity ratio,[4],440
same,Activity,786-0,0%
same,IC50,Pteridine reductase 1,10 nM
same,IC50,[8],450 nM
same,Activity,A549,0%
same,IC50,[5],10 nM
COc1ccc(Oc2ccc(CN(C)Cc3cnc4nc(N)nc(N)c4n3)cc2)cc1,CC50,[9],12500 nM
same,EC50,[10],1300 nM
same,"inhibition at 0.5 h, 10 µM",CYP1A2,9%
same,inhibition at 10 µM,[7],100%
same,Activity,786-0,1%
same,IC50,Pteridine reductase 1,450 nM
same,Activity,A549,15%
same,IC50,[5],150 nM
CCOC(=O)C1CCN(C(=O)c2ccc(N(C)Cc3cnc4nc(N)nc(N)c4n3)cc2)CC1,selectivity ratio,[1],90
same,IC50,[6],130 nM
same,selectivity ratio,[2],1
same,IC50,Dihydrofolate reductase,12000 nM
same,selectivity ratio,[3],300
same,selectivity ratio,[4],27
same,Activity,786-0,0%
same,IC50,Pteridine reductase 1,450 nM
same,IC50,[8],9000 nM
same,IC50,[5],40 nM
NC(=O)C1CCN(C(=O)Cc2ccc(N(CCCO)Cc3cnc4nc(N)nc(N)c4n3)cc2)CC1,IC50,[6],1140 nM
same,inhibition at 10 µM,[7],30%
same,Activity,786-0,0%
same,IC50,Pteridine reductase 1,170 nM
same,IC50,[8],18000 nM
same,IC50,[5],10 nM
COc1ccc(Oc2ccc(CN(Cc3ccccc3)Cc3cnc4nc(N)nc(N)c4n3)cc2)cc1,CC50,[9],12500 nM
same,EC50,[10],4530 nM
same,inhibition at 10 µM,[7],100%
same,Activity,786-0,0%
same,IC50,Pteridine reductase 1,150 nM
same,IC50,[5],240 nM
CCN(Cc1cnc2nc(N)nc(N)c2n1)c1ccc(C(=O)N2CCC(C(=O)OC)CC2)cc1,selectivity ratio,[1],9
same,IC50,[6],460 nM
same,selectivity ratio,[2],7
same,IC50,Dihydrofolate reductase,4300 nM
same,selectivity ratio,[3],48
same,Activity,786-0,0%
same,IC50,Pteridine reductase 1,13300 nM
same,IC50,[8],620 nM
same,Activity,A549,100%
same,IC50,[5],90 nM
COC(=O)C1CCN(C(=O)c2ccc(N(Cc3ccccc3)Cc3cnc4nc(N)nc(N)c4n3)cc2)CC1,selectivity ratio,[1],80
same,IC50,[6],910 nM
same,selectivity ratio,[2],61
same,IC50,Dihydrofolate reductase,73000 nM
same,selectivity ratio,[3],> 730000
same,selectivity ratio,[4],3650
same,Activity,786-0,0%
same,IC50,Pteridine reductase 1,20 nM
same,IC50,[8],1200 nM
same,inhibition (INH),[11],45%
same,Activity,A549,100%
same,IC50,[5],< 0.1 nM
N=C(N)c1ccc(OCCCCCOc2ccc(C(=N)N)cc2)cc1 [PENTAMIDINE],CC50,Macrophage,10000 nM
CCN(Cc1cnc2nc(N)nc(N)c2n1)c1ccc(C(=O)c2ccccc2)cc1,CC50,[9],25000 nM
same,EC50,[10],660 nM
same,IC50,[6],230 nM
same,inhibition at 10 µM,[7],78%
same,Activity,786-0,0%
same,IC50,Pteridine reductase 1,50 nM
same,IC50,[8],340 nM
same,Activity,A549,0%
same,IC50,[5],< 0.1 nM
Nc1nc(N)c2nc(CNc3ccc(C(=O)NCCc4ccccc4)cc3)cnc2n1,selectivity ratio,[1],56
same,IC50,[6],720 nM
same,selectivity ratio,[2],41
same,IC50,Dihydrofolate reductase,40300 nM
same,selectivity ratio,[3],> 403000
same,selectivity ratio,[4],1340
same,Activity,786-0,13%
same,IC50,Pteridine reductase 1,30 nM
same,IC50,[8],980 nM
same,Activity,A549,100%
same,IC50,[5],< 0.1 nM
COC(=O)C1CCN(C(=O)c2ccc(NCc3cnc4nc(N)nc(N)c4n3)cc2)CC1,IC50,[6],620 nM
same,IC50,Dihydrofolate reductase,51000 nM
same,Activity,786-0,0%
same,IC50,[8],20500 nM
same,Activity,A549,100%
same,IC50,[5],110 nM
COC(=O)C1CCN(C(=O)c2ccc(N(C)Cc3cnc4nc(N)nc(N)c4n3)cc2)CC1,IC50,[6],260 nM
same,IC50,Dihydrofolate reductase,44000 nM
same,Activity,786-0,0%
same,IC50,[8],270 nM
same,Activity,A549,100%
same,IC50,[5],50 nM
